# Results reported in article PMC9828401 (Acta Biochimica et Biophysica Sinica, 2022).
# Entries after “also recorded” stand apart in the source; their conditions may differ. Read-outs that look alike come from different tables or passages of the source. Ends that are not written are not given here.
# T1: recombinant PAC1-EC1 protein
# T1 chain: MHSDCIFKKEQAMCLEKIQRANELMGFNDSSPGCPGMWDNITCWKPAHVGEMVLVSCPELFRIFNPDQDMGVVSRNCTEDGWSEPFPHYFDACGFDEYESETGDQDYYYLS
# How the values were obtained:
# PAC1-R in RGC-5 cells = assay type: cell-based, mouse; details: 15 min; for PAC1-R level in RGC-5 cells (immunofluorescence) / nuclear translocation of PAC1-R in RGC-5 cells: 1 μM
# PAC1-R promoter = PAC1-R promoter activity assay; assay type: cell-based, mouse; details: RGC-5
# PAC1-R [1] = test: Western blot of PAC1-R in RGC-5 cells; assay type: cell-based, mouse; details: for PAC1-R expression by Western blot: 0.1 μM to 100 μM
# Outline: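 RGC-5 cells (F12, 10% FBS) were treated for 30 min with test compound (0.01–100 μM), with or without 50 μM 2-bromopalmitate; controls received serum-free medium. Blots were run by SDS-PAGE/PVDF, probed with rabbit anti-PAC1-R (C-terminal aa 506–525) and anti-β-actin, and detected with HRP-ECL.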
# PACAP promoter = PACAP promoter activity assay; assay type: cell-based, mouse; details: RGC-5; for positive effect on PACAP’s promoter activity: over 10 μM
# PACAP = PACAP level determined by ELISA in RGC-5 cells; assay type: cell-based, mouse; details: for positive effect on PACAP expression level: over 10 μM
# RGC-5 cells [2] = test: TUNEL assay, MPP-treated RGC-5 cells; assay type: cell-based, mouse; details: 8 mM MPP; for TUNEL signal (MPP-induced apoptosis): pre-treatment with 10 μM peptide
# PAC1-R [3] = details: cited from earlier work
# PAC1-R [4] = details: cited from earlier work; remark: listed apart in the source
# RGC-5 cells [5] = test: MTT cell viability assay, MPP-treated RGC-5 PD cell model; assay type: cell-based, mouse; details: for protection against decrease of cell viability induced by MPP: 0.1–100 μM, 2 h before 8 mM MPP
# Outline: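 RGC-5 cells were seeded at 4×10⁴ per well and pretreated with test compound (0.1–100 μM) for 2 h before 8 mM MPP. After 24 h, MTT (0.5 mg/mL) was added for 4 h and formazan was dissolved in isopropanol. Readout was OD₅₇₀, expressed as % of cells without MPP. At least four parallel replicates, repeated three times.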
# [6] = ref [10]; cited from earlier work
# PAC1R-eGFP = test: Confocal microscopy of nuclear translocation of PAC1R-eGFP in PAC1R-CHO cells; assay type: cell-based, mouse; details: 1 μM, 15 min, vs control cells
# Outline: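 CHO-K1 cells (DMEM, 10% FBS, 37°C, 5% CO₂) stably transfected with C-terminally eGFP-tagged wild-type or Cys25Ala PAC1-R, selected with G418 (0.8–1 mg/mL) and cloned by limiting dilution; at least three matched clones were used. Cells were exposed to 1 μM test compound for 15 min, then imaged by confocal microscopy (ex 488/em 545 nm). Translocation was taken as nuclear/whole-cell fluorescence, with ≥3 replicates repeated three times.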
# [7] = system: M-PAC1R(Cys25/Ala25)-eGFP; test: Confocal microscopy of nuclear translocation of M-PAC1R; assay type: cell-based, mouse; details: 1 μM, 15 min
# Outline: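 CHO-K1 cells stably expressing C-terminally eGFP-tagged PAC1-R Cys25/Ala25 mutant, from lipofection, G418 (0.8–1 mg/mL) selection and limiting-dilution cloning; at least three clones with similar receptor levels run in parallel. Cells grown in 10% FBS medium at 37°C, 5% CO₂. Exposed to 1 μM test compound or none for 15 min; eGFP imaged by confocal microscopy (ex 488 nm, em 545 nm). ≥3 replicates, repeated three times.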
# [8] = system: PAC1-R promoter sequence (−2019 bp to −1739 bp); test: ChIP-PCR, PAC1-R promoter sequence, RGC-5 cells; assay type: cell-based, mouse; details: RGC-5, 1 μM, 15 min; antibody to PAC1-R C-terminus; 280 bp product
# [9] = system: PACAP promoter sequence (−858 bp to −536 bp); test: ChIP-PCR, PACAP promoter sequence, RGC-5 cells; assay type: cell-based, mouse; details: RGC-5, 1 μM, 15 min; antibody to PAC1-R C-terminus; 320 bp product
# PAC1-EC1 = PAC1-EC1 pre-saturated with PACAP(28–38); previous study; ref [19]; cited from earlier work
# PAC1-R [10] = details: cited from earlier work; remark: listed apart in the source
# [11] = ref [20], [21]; cited from earlier work
# [12] = target: T1, recombinant PAC1-EC1 protein; test: ITC
# [13] = RGC-5, 50 μM 2-bromopalmitate with 1 μM peptide
molecule,measurement,setting,value
"CCCCCCCCCCCCCCC(Br)C(=O)O (stereo not drawn) [2-bromopalmitate, reference compound]",inhibition of nuclear translocation of PAC1-R induced by PACAP(28-38) or TAT,PAC1-R in RGC-5 cells; [13],effectively inhibited
same,inhibition of up-regulation of PAC1-R induced by PACAP(28-38) or TAT,PAC1-R in RGC-5 cells; [13],effectively inhibited
same,inhibition of PACAP(28-38)- or TAT-induced PAC1-R promoter activity,"PAC1-R promoter; 50 μM 2-bromopalmitate, 15 min",significantly inhibited
same,truncated forms of PAC1-R with molecular weight smaller than 35 kDa,"PAC1-R [1]; 50 μM 2-bromopalmitate with PACAP(28-38) or TAT, Western blot",decrease
same,inhibition of PACAP(28-38)- or TAT-induced PAC1-R expression,"PAC1-R [1]; 50 μM 2-bromopalmitate, 30 min, Western blot",inhibited
same,inhibition of PACAP(28-38)- or TAT-induced PACAP promoter activity,"PACAP promoter; 50 μM 2-bromopalmitate, 15 min",significantly inhibited
same,inhibition of PACAP(28-38)- or TAT-induced PACAP expression,"PACAP; 50 μM 2-bromopalmitate, 30 min, ELISA",inhibited
same,inhibition of anti-apoptotic activities of PACAP(28-38) and TAT,"RGC-5 cells [2]; 50 μM 2-bromopalmitate, TUNEL",significantly inhibited
same,inhibition of oxidative stress-induced nuclear translocation and increase of PAC1-R expression,PAC1-R [3]; ref [23],can inhibit
"PACAP(6-38): PAC1-R antagonist (FTDSYSRYRKQMAVKKYLAAVLGKRYKQRVKNK; ends and bridges not checked; UniProt P18509 137-169, looked up, fragment)",antagonism of PAC1-R,PAC1-R [4]; ref [15],full antagonist
"C[n+]1ccc(-c2ccccc2)cc1 [MPP, 1-methyl-4-phenylpyridinium, reference compound]",apoptosis in RGC-5 cells,"RGC-5 cells [5]; 8 mM MPP, MTT assay",significant apoptosis
same,cells remaining viable after MPP,"RGC-5 cells [5]; RGC-5, 8 mM MPP, 24 h, MTT, % of cells without MPP",about 31%
same,number of TUNEL-positive cells,RGC-5 cells [2]; 24 h,increased the number of TUNEL-positive cells
"PACAP38: form of PACAP, ligand of PAC1-R (HSDGIFTDSYSRYRKQMAVKKYLAAVLGKRYKQRVKNK; ends and bridges not checked; UniProt P18509 132-169, looked up)",activation of PAC1-R,"PAC1-R [4]; compared with PACAP27, ref [2]",significantly more complete and effective activity than PACAP27
same,PAC1-R’s own expression,"PAC1-R [3]; ref [22], [23]",up-regulate PAC1-R’s own expression
same,nuclear translocation of PAC1-R,"PAC1-R [3]; ref [22], [23]",induce the nuclear translocation of PAC1-R
"pituitary adenylate cyclase-activating polypeptide (HSDGIFTDSYSRYRKQMAVKKYLAAVLGKRYKQRVKNK; ends and bridges not checked; UniProt P18509 132-169, looked up) [PACAP]",therapeutic effect mediated by PAC1-R,[6],significant therapeutic effect
GRKKRRQRRRP [TAT],nuclear translocation of PAC1R-eGFP,PAC1R-eGFP,significantly detected
same,nuclear translocation of M-PAC1-R (Cys25/Ala25),[7],significantly weaker than that of the wild-type PAC1-R; also recorded: can not induce significant trafficking or aggregation
same,PAC1-R level in RGC-5 cells (immunofluorescence),PAC1-R in RGC-5 cells,increase the PAC1-R level
same,nuclear translocation of PAC1-R in RGC-5 cells,PAC1-R in RGC-5 cells,induce significant nuclear translocation of PAC1-R
same,ChIP-PCR band for PAC1-R promoter sequence,[8],positive band
same,ChIP-PCR band for PACAP promoter sequence,[9],positive band
same,promoter activity of PAC1-R,"PAC1-R promoter; 0.1 μM–1 μM, 15 min",significantly enhanced
same,PAC1-R expression by Western blot,PAC1-R [1]; 30 min,increased positively with the concentrations
same,PAC1-R truncated form (about 35 kDa),"PAC1-R [1]; Western blot, 30 min",induced
same,promoter activity of PACAP,"PACAP promoter; 0.01 μM–10 μM, 15 min",significantly enhanced
same,promoter activity of PACAP,"PACAP promoter; 0.1 μM–10 μM, 15 min",increased
same,positive effect on PACAP’s promoter activity,PACAP promoter,decreased
same,expression level of PACAP (ELISA),"PACAP; 0.1 μM–10 μM, 30 min",significantly increase; also recorded: increased
same,positive effect on PACAP expression level,PACAP,decreased
same,protection against decrease of cell viability induced by MPP,"RGC-5 cells [5]; RGC-5, 24 h, MTT",significantly blocked
same,TUNEL signal (MPP-induced apoptosis),RGC-5 cells [2]; 24 h,significantly reduced
same,binding signal from titration of TAT,PAC1-EC1,no binding signal is detected
same,binding to allosteric regulatory site,PAC1-R [10]; ref [19],binds to the same allosteric regulatory site mainly through charge interaction
same,cytoprotective activities,[11],significant cytoprotective activities
GKRYKQRVKNK [PACAP(28-38)],nuclear translocation of PAC1R-eGFP,PAC1R-eGFP,significantly detected
same,nuclear translocation of M-PAC1-R (Cys25/Ala25),[7],significantly weaker than that of the wild-type PAC1-R; also recorded: can not induce significant trafficking or aggregation
same,PAC1-R level in RGC-5 cells (immunofluorescence),PAC1-R in RGC-5 cells,increase the PAC1-R level
same,nuclear translocation of PAC1-R in RGC-5 cells,PAC1-R in RGC-5 cells,induce significant nuclear translocation of PAC1-R
same,ChIP-PCR band for PAC1-R promoter sequence,[8],positive band
same,ChIP-PCR band for PACAP promoter sequence,[9],positive band
same,promoter activity of PAC1-R,"PAC1-R promoter; 0.1 μM–1 μM, 15 min",significantly enhanced
same,promoter activity of PAC1-R,"PAC1-R promoter; 0.1–100 μM, 15 min (legend of Figure 3B), *P<0.01 vs 0 μM",significantly enhanced
same,PAC1-R expression by Western blot,PAC1-R [1]; 30 min,increased positively with the concentrations
same,PAC1-R truncated form (about 35 kDa),"PAC1-R [1]; Western blot, 30 min",induced
same,promoter activity of PACAP,"PACAP promoter; 0.1 μM–10 μM, 15 min",significantly enhanced; also recorded: increased
same,positive effect on PACAP’s promoter activity,PACAP promoter,decreased
same,expression level of PACAP (ELISA),"PACAP; 0.01 μM–10 μM, 30 min",significantly increase
same,expression level of PACAP (ELISA),"PACAP; 0.1 μM–10 μM, 30 min",increased
same,positive effect on PACAP expression level,PACAP,decreased
same,protection against decrease of cell viability induced by MPP,"RGC-5 cells [5]; RGC-5, 24 h, MTT",significantly blocked
same,TUNEL signal (MPP-induced apoptosis),RGC-5 cells [2]; 24 h,significantly reduced
same,binding to allosteric regulatory site,"PAC1-R [10]; ref [16], [17]",binds to the allosteric regulatory site through both conformational and charge interaction
same,cytoprotective activities,[11],significant cytoprotective activities
GKRYKQRVKNK (ends and bridges not checked) [PACAP(28-38)],Ka,[12],635000 M⁻¹
GRKKRRQRRRP [TAT],Ka,[12],503000 M⁻¹
